Measured values reported in PubChem BioAssay AID504826 (Southern Research Specialized Biocontainment Screening …, 2011).

System: HEp-2 viability, luminescence (CellTiter-Glo)
Assay: HEp-2 cell cytotoxicity, dose response, cytotoxicity control for RSV antiviral project, synthesized compounds, set 9 (AID 504826)
In short: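 Test system: uninfected HEp-2 human cells, ATP-based viability; amount: 10,595 cells/well; doses: Eight-point twofold dilution series, 0.5% DMSO final; timing: compound exposure six days at 37 °C, 5% CO2; detection: ATP luminescence (CellTiter-Glo); measure: % viability and fitted CC50; benchmarks: cell-only wells as 100% viability reference; repeats: triplicate wells per concentration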

SMILES: COc1ccccc1CNC(=O)C1CCN(S(=O)(=O)c2cccc3nonc23)CC1
- CC50: 146 µM

SMILES: COCCCNC(=O)c1ccc(Cn2c(=O)c3ccccc3n(Cc3ccc(Br)cc3)c2=O)cc1
- CC50: 126 µM

SMILES: Cc1ccc(C)c(NC(=O)[C@@H]2CCCN2S(=O)(=O)c2cccc3cccnc23)c1
- CC50: 25 µM

SMILES: COCCCNC(=O)c1ccc(Cn2c(=O)c3ccccc3n(Cc3ccc([N+](=O)[O-])cc3)c2=O)cc1
- CC50: 115 µM

SMILES: COCCCNC(=O)c1ccc(Cn2c(=O)c3ccccc3n(Cc3ccc(C(F)(F)F)cc3)c2=O)cc1
- CC50: 95.7 µM

SMILES: COCCCNC(=O)c1ccc(Cn2c(=O)c3ccccc3n(Cc3ccc(C)c(C(F)(F)F)c3)c2=O)cc1
- CC50: 75.2 µM

SMILES: COCCCNC(=O)c1ccc(Cn2c(=O)c3ccccc3n(Cc3ccc(OC)cc3)c2=O)cc1
- CC50: 121 µM
